Measured values: ChEMBL document CHEMBL2424605, “Discovery of novel (1S)-(-)-verbenone derivatives with anti-oxidant and anti-ischemic effects” (Bioorg Med Chem Lett, 2013)
Activity calls are given as the source filed them. The rule behind the calls is not given here.

Experiments:
[1] = Cytotoxicity against Sprague-Dawley rat cortical neurons assessed as cell viability at 10 uM by LDH assay; settings: cortical neurone
[2] = Antioxidant activity assessed as AAPH-induced free radical scavenging activity at 25 uM preincubated for 30 mins followed by AAPH induction measured every 5 mins for 9 hrs by ORAC assay relative to vehicle-treated control; assay type: functional
Outline: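 ORAC: area under the fluorescence decay curve (netAUC) expressed as fold change relative to vehicle control. Mean ± SEM, N = 12; trolox included as reference.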

[3] = test system: Radical scavenging activity; experiment: Antioxidant activity assessed as inhibition of DPPH-induced free radical generation at 80 uM after 30 mins relative to control; assay type: functional
Outline: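 DPPH scavenging given as % inhibition of DPPH absorbance, with values derived from a standard dose–response curve of vitamin C (0–500 µM). Mean ± SEM, N = 9.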

Cortical neurone [4] = experiment: Anti-excitotoxic activity in Sprague-Dawley rat cortical neurons assessed as reduction of NMDA-evoked neuronal injury at 10 uM incubated for 30 mins prior to NMDA induction and maintained during NMDA induction for 15 mins measured after 9 hrs; assay type: functional
Outline: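 Rat cortical neurons exposed to NMDA for 15 min, then incubated 9 h. Compound or MK801 (10 µM) added 30 min before and kept during NMDA. Injury scored as % inhibition of LDH release, given as median with interquartile range; N = 9–18.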

Cortical neurone [5] = experiment: (§1) Anti-ischemic activity in Sprague-Dawley rat cortical neurons assessed as reduction of oxygen-glucose deprivation/reoxygenation-induced neuronal injury at 10 uM incubated for 30 mins prior to induction of oxygen-glucose deprivation and maintained during entire period of oxygen-glucose deprivation/reoxygenation measured after 9 hrs by LDH assay; assay type: functional
Outline: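 Rat cortical neurons given 90 min oxygen-glucose deprivation, then 9 h reoxygenation. Compound, MK801 or trolox (10 µM or indicated concentrations) applied 30 min before OGD and kept through OGD/R. Neuronal injury read by LDH assay; mean ± SEM, N = 24.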

Cortical neurone [6] = experiment: as §1, with “deprivation-induced intracellular oxidative stress” for “deprivation/reoxygenation-induced neuronal injury”, “1 hr” for “9 hrs”, “H2DCFDA staining-based […] microscopic analysis” for “LDH assay”; assay type: functional, cell-based
Outline: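 Neurons pretreated 30 min before 90 min OGD, with treatment kept through reoxygenation. H2DCFDA loaded 1 h after reoxygenation; intracellular oxidative stress read as rise in fluorescence intensity 2 h later by imaging.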

[7] = test system: Radical scavenging activity; experiment: Antioxidant activity assessed as inhibition of DPPH-induced free radical generation at 1 to 500 uM after 30 mins relative to control; assay type: functional
Cortical neurone [8] = experiment: Anti-excitotoxic activity in Sprague-Dawley rat cortical neurons assessed as inhibition of NMDA-induced intracellular calcium uptake at 10 uM incubated for 30 mins prior to NMDA induction measured after 50 secs by fluo-3 AM staining-based […] microscopic analysis; assay type: functional, cell-based
Outline: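 Cultured rat cortical neurons loaded with Fluo-3 AM for 30 min with or without 10 µM compound, then exposed to NMDA. Intracellular free Ca2+ read 50 s after NMDA as fold change in integrated fluorescence density of Ca2+-bound Fluo-3 over basal. Median, interquartile range and min–max reported; N = 4–5; compared with NMDA-treated group.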

SMILES	Activity [1]	fold change (FC) [2]	inhibition [3]	Activity (Cortical neurone [4])	Activity (Cortical neurone [5])	Activity (Cortical neurone [6])	inhibition [7]	inhibition (Cortical neurone [8])
CC1(C)[C@@H]2C[C@H]1C(/C=C/c1ccccc1)=CC2=O	Non-toxic	1.92	inactive					
COc1ccc(/C=C/C2=CC(=O)[C@H]3C[C@@H]2C3(C)C)cc1	Non-toxic	2.64	inactive					
CC1(C)[C@@H]2C[C@H]1C(/C=C/c1ccc(-n3cccc3)cc1)=CC2=O	Non-toxic	6.81	inactive					
CC1=CC(=O)[C@H]2C[C@@H]1C2(C)C [LEVOVERBENONE]	Non-toxic	1.19	inactive					
CC1(C)[C@@H]2C[C@H]1C(/C=C/c1ccccn1)=CC2=O	Non-toxic	1.63	inactive	Active				
C[C@]12N[C@H](Cc3ccccc31)c1ccccc12 [DIZOCILPINE]	Non-toxic			Active	Active			
CC1(C)[C@@H]2C[C@H]1C(/C=C/c1ccc(-c3ccccc3)cc1)=CC2=O	Non-toxic	1.85	inactive					
CC1(C)[C@@H]2C[C@H]1C(/C=C/c1ccc(O)c(Br)c1)=CC2=O	Non-toxic	11.6	29.4%					
COc1cc(/C=C/C2=CC(=O)[C@H]3C[C@@H]2C3(C)C)cc(OC)c1	Non-toxic	3.14	inactive					
CC1(C)[C@@H]2C[C@H]1C(/C=C/c1cccnc1)=CC2=O	Non-toxic	1.59	inactive					
COc1ccc(OC)c(/C=C/C2=CC(=O)[C@H]3C[C@@H]2C3(C)C)c1	Non-toxic	2.25	inactive					
CC1(C)[C@@H]2C[C@H]1C(/C=C/c1ccc(F)cc1)=CC2=O	Non-toxic	1.81	inactive					
Cc1c(C)c2c(c(C)c1O)CCC(C)(C(=O)O)O2 (stereo not given)		3.11						
COc1cc(O)ccc1/C=C/C1=CC(=O)[C@H]2C[C@@H]1C2(C)C	Non-toxic	7.37	38.1%					
COc1ccc(/C=C/C2=CC(=O)[C@H]3C[C@@H]2C3(C)C)c(O)c1	Non-toxic	9.48	51.2%	Active				
CC1(C)[C@@H]2C[C@H]1C(/C=C/c1ccc(O)c(O)c1)=CC2=O	Non-toxic	9.09	91.6%	Active	Active	Active		
COc1ccc(/C=C/C2=CC(=O)[C@H]3C[C@@H]2C3(C)C)cc1OC	Non-toxic	2.73	inactive					
O=C1O[C@H]([C@@H](O)CO)C(O)=C1O							74%	
CC1(C)[C@@H]2C[C@H]1C(/C=C/c1ccncc1)=CC2=O	Non-toxic	1.56	inactive					
COc1cc(/C=C/C2=CC(=O)[C@H]3C[C@@H]2C3(C)C)cc(O)c1O [SP-8356]	Non-toxic	6.86	83.6%	Active	Active	Active		Active
CC1(C)[C@@H]2C[C@H]1C(/C=C/c1ccc(O)cc1)=CC2=O	Non-toxic	10.7	19.1%	Active	Active	inactive		
CC1(C)[C@@H]2C[C@H]1C(/C=C/c1cccc(O)c1)=CC2=O	Non-toxic	5.11	inactive					
COc1cc(O)cc(OC)c1/C=C/C1=CC(=O)[C@H]2C[C@@H]1C2(C)C	Non-toxic	11.5	55.8%					
CC1(C)[C@@H]2C[C@H]1C(/C=C/c1ccccc1O)=CC2=O	Non-toxic	6.84	4.64%					
